Bioassay records: PubChem, Johns Hopkins Ion Channel Center
Kir21 block: inhibitors of mouse Kir2.1 inward-rectifier potassium channel | B-score at 10 µM | HEK293-Kir2.1, FluxOR thallium flux fluorescence; active compounds read low | AID 1672, 2009 | 310,000 tested, 0.85% active | Inward rectifier potassium channel 2 (Mus musculus), P35561;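 active = fluorescence ratio B-score at or below minus 3 SD of library scores, with starting-brightness B-score within 2 SD, cut at about -4.2 in these data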;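 note: channel flux triggered by added potassium and thallium sulfate stimulus; B-score of peak minus minimum fluorescence over baseline after thallium stimulus; more negative B-score means stronger Kir2.1 block with less thallium influx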
TRPC4 agonist: activators of mouse TRPC4 channel, primary screen, Fluo4 calcium, HEK293 TRPC4beta/mu-opioid cells | Short transient receptor potential channel 4 (Mus musculus), Q9QUQ5 | Fluo4 calcium fluorescence; active compounds read high | B-score at 10 µM | 310,000 tested, 0.49% active | AID 2237, 2010;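 active = B-score above 5 SD of library B-scores, and initial fluorescence ratio not above library mean plus 5 SD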;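 note: positive B-score marks a calcium rise read as TRPC4 activation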
Target sequence (Q9QUQ5 whole entry, looked up): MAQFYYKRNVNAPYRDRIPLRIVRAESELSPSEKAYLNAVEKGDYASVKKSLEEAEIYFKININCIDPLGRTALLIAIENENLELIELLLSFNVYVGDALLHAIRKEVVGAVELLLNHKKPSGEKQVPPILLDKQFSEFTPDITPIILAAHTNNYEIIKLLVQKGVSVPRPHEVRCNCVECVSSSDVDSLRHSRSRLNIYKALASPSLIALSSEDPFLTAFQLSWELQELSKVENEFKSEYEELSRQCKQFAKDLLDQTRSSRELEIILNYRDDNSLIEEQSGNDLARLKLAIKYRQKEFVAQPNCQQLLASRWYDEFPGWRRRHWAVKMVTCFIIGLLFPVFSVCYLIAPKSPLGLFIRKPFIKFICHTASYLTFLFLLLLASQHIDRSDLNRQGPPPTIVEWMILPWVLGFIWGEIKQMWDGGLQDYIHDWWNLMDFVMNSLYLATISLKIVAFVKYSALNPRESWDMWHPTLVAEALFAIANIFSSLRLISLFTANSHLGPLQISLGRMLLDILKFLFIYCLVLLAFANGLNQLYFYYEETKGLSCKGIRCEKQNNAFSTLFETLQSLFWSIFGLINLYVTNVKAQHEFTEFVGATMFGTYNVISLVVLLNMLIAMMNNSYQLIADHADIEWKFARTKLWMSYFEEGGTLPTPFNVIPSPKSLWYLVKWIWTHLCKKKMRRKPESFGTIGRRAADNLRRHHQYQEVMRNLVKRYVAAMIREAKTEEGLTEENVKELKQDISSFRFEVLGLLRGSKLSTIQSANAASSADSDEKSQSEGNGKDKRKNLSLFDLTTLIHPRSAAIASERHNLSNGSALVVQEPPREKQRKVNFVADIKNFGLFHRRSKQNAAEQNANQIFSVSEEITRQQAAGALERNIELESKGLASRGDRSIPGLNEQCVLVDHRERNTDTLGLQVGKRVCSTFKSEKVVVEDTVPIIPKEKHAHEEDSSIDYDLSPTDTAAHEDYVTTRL
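Technique: kinetic Fluo4 calcium fluorescence; Test system: TRPC4beta and mu-opioid receptor HEK293 stable cells; Measure: B-scored integrated calcium fluorescence ratio; Benchmarks: low control buffer alone, high control maximal DAMGO; Schedule: 45 min room-temperature Fluo4 loading, 110 s read.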
TRPC4 inh: inhibitors of mouse TRPC4 channel, primary screen, Fluo4 calcium, HEK293 TRPC4beta/mu-opioid cells; Short transient receptor potential channel 4 (Mus musculus), Q9QUQ5; 300,000 tested, 0.39% active; B-score at 10 µM; DAMGO-evoked Fluo4 calcium flux; active compounds read low;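 active = B-score over 3 SD under the library average, no early fluorescence shift, positive overall ratio signal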
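System: stable TRPC4beta/mu-opioid receptor HEK293 cells; Dosing: single-point compound dosing; Measured by: Fluo4 Ca2+ flux fluorescence; Read-out basis: per-well B score of integrated baseline-normalized Fluo4 ratio.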
TRPC6 act: mouse TRPC6 channel activators, primary screen, cell-based, HEK293, membrane potential dye; B-score at 10 µM; HEK293-TRPC6 membrane potential dye fluorescence; active compounds read high; Short transient receptor potential channel 6 (Mus musculus), Q61143; 310,000 tested, 0.13% active;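 active = B-score of the integrated fluorescence ratio above library mean plus 3 SD, and starting fluorescence ratio within library mean plus 5 SD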;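 note: higher score means more depolarization so channel activation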
TRPC6 inh: mouse TRPC6 channel inhibitors, primary screen, cell-based, HEK293, membrane potential dye. ACh-evoked depolarization; active compounds read low. 310,000 tested, 1.1% active. Short transient receptor potential channel 6 (Mus musculus), Q61143. B-score at 10 µM. AID 2553, 2010;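 active = B-score under library mean minus 3 SD, initial fluorescence not abnormally high, positive integrated signal ratio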;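 note: B-score derived from integrated fluorescence ratio over the kinetic read; more negative B-score means stronger inhibition of depolarization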
TRPC4 PAM: positive allosteric modulators of TRPC4, primary screen, cell-based, mouse TRPC4beta, HEK293 mu-opioid, Fluo-4 calcium | DAMGO EC20, Fluo-4 Ca2+ flux; active compounds read high | B-score at 10 µM | Short transient receptor potential channel 4 (Mus musculus), Q9QUQ5 | AID 2227, 2009 | 310,000 tested, 0.42% active;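 active = B-score of calcium response area above 5 SD of library B-scores, with initial fluorescence ratio within 5 SD of library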;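 note: B-score of integrated fluorescence ratio over time as area under calcium response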
An asterisk follows results filed as active; i = inactive. This is a sample that favours compounds with a hit; in the whole collection about 2.9% have one here.

SMILES	Kir21 block	TRPC4 agonist	TRPC4 inh	TRPC6 act	TRPC6 inh	TRPC4 PAM
CCc1cccc(NC(=O)CN(C)S(=O)(=O)c2cccs2)c1	1	i	i	i	i	i
N/C(Cc1ccc([N+](=O)[O-])cc1)=N\OC(=O)CC1CCCCC1	-1.1	i	i	i	i	i
CCOP(=O)(OCC)c1nc(-c2cccc3ccccc23)oc1N1CCCCC1	-0.52	i	i	i	i	23*
CCOC(=O)c1ccc(N=C2C(=S)N(c3ccc(C(=O)OCC)cc3)C(=N)N2/N=C/c2ccccc2)cc1	0.32	i	i	i	i	17*
CC(C)n1c(SCc2ccccc2F)nc2c1c(=O)n(C)c(=O)n2C	-4.6*	i	i	i	i	i
CC(=NCCCNC1CCCCC1)C1=C(O)CC(C)(C)CC1=O	-1.7	i	i	i	i	i
Cc1ccc(SC[C@H](C)CN2CC[C@H](C)CCC2=O)cc1	-4.7*	i	i	i	i	i
O=C(CCC(=O)OCC(=O)c1ccc(C(F)(F)F)cc1)OCC(=O)c1ccc(C(F)(F)F)cc1	0.7	i	i	i	i	i
O=C(N/N=C/c1ccccn1)c1ccc([N+](=O)[O-])cc1Cl	0.24	i	i	i	i	i
COc1cc2[nH]c(C(=O)NCc3ccccc3)cc2c(OC)c1OC	-6.3*	i	i	i	i	i
CSc1ccccc1NC(=O)CSCc1ccccc1Br	-5.3*	i	i	i	i	i
O=C(NCc1cccnc1)C1CCCN(Cc2cnn(-c3ccccc3)c2-n2cccc2)C1 (configuration not stated)	0.05	87*	i	i	i	i
CCOc1cc(CNC2CCCC2)cc(Cl)c1OCc1ccc(F)cc1	-11*	i	i	i	i	i
CCN(Cc1ccc(OC)c(COC)c1)CC1CCCN(CCc2cccc(F)c2)C1 (configuration not stated)	-0.63	i	i	i	i	i
O=C(c1cccc(S(=O)(=O)N2CCCC2)c1)N1CCN(c2ccccc2F)CC1	0.32	i	i	i	i	i
Cc1ccc(C)c(NC(=S)N2CCN(c3cccc(C(F)(F)F)c3)CC2)c1	0.01	i	i	i	i	i
Cc1ccccc1C(=O)c1cccn1CC(=O)NCC(C)c1ccccc1 (configuration not stated)	-6.4*	i	i	i	i	i
Cc1cccc(C)c1NC(=O)CC(C)c1ccccc1 (configuration not stated)	1.1	i	i	i	i	i
CC(C)=CCc1c(O)ccc2c1OC(c1ccc(O)c(O)c1)CC2=O (configuration not stated)	-7.1*	i	i	i	i	i
O=C(C1=C(O)C(=O)N(CCOCCO)C1c1cccc([N+](=O)[O-])c1)c1cccs1 (configuration not stated)	0.05	i	i	i	i	i
COc1ccc(CC2(CO)CCN(C(C)COc3ccccc3)CC2)cc1 (configuration not stated)	-0.93	i	i	i	i	i
O=C(/C=C/c1cccc(F)c1)NC1CCN(Cc2ccccc2)CC1	-4.7*	i	i	i	i	i
O=[N+]([O-])c1ccc(C[n+]2cc(-c3ccc(Cl)c(Cl)c3)n3c2CCCCC3)cc1	-2.5	i	i	i	i	i
CC(C)(C)OC(=O)N1CCC[C@H]1c1nnc(SCc2cccc(Cl)c2)o1	-8.6*	i	i	i	i	i
COc1cc(OC)c(C2N(c3ccc(Cl)cc3)C(=O)C3CCCN32)cc1OC (configuration not stated)	0	i	i	i	i	12*
SMILES	Kir21 block	TRPC4 agonist	TRPC4 inh	TRPC6 act	TRPC6 inh	TRPC4 PAM
O=C(COc1ccc(Cl)cc1Cl)N1CCN(c2ccccn2)CC1	-0.33	i	i	i	i	i
COCCCNCCCCOc1ccc(Br)cc1Cl	-6.8*	i	i	i	i	i
O=S(=O)(Nc1ccc(S(=O)(=O)Nc2cccc3ccccc23)cc1)c1ccccc1	2.9	i	i	i	i	15*
COc1cc(NC(=O)c2cc(C(C)C)on2)c(OC)cc1Cl	0.58	i	i	i	i	i
CCN(CCCNC(=O)COc1cc(=O)n(C)c2ccccc12)c1cccc(C)c1	-6.8*	i	i	i	i	i
CCOc1cccc(CN2CCCC(CCC(=O)NCc3ccccc3F)C2)c1O (configuration not stated)	-0.1	56*	i	i	i	i
CN1Cc2c(N3CCOCC3)nc3sc(C#N)c(N)c3c2CC1(C)C	0.25	i	i	i	i	i
Cc1ncsc1CCOC(=O)C12CC3CC(CC(C3)C1)C2	-3	i	-7*	i	i	i
O=C(Nc1cccnc1)c1ccco1	-1.2	i	i	i	i	i
CCC(=O)c1ccc(OCC(O)CNCCc2ccc(Cl)cc2)cc1 (configuration not stated)	-3	59*	i	i	i	i
CCOC(=O)c1cn(Cc2ccccc2)c(C(=O)OC(C)(C)C)c1O	-0.58	107*	i	i	i	i
Cc1cc2oc(=O)cc(CN3CCN(Cc4ccccc4)CC3)c2cc1O	-2.8	79*	i	i	i	i
CC(=O)Nc1ccc(SCC(=O)Nc2ccccc2-c2ccccc2)cc1	-4.3*	i	i	i	i	i
COC(=O)c1cccc(Cn2c(Cl)c(/C=N/NC(=O)c3ccccc3Cl)sc2=O)c1	-0.89	i	i	i	i	i
O=C(CCNC(=O)c1ccccc1)NCC1CCCCC1	0.95	i	i	i	i	i
CCOC(=O)C1(Cc2ccccc2)CCN(Cc2cnn(CC)c2)CC1	-0.28	124*	i	i	i	i
COc1cc(C2NC(=S)NC(c3ccccc3)=C2C(C)=O)cc(Cl)c1OCC(=O)O (configuration not stated)	-0.66	i	i	i	i	i
